Source: ChEMBL document CHEMBL1153848, “Design and synthesis of azolopyrimidoquinolines, pyrimidoquinazolines as anti-oxidant, anti-inflammatory and analgesic activities” (2009)
The source made the active and inactive calls.

Experiments:
[1] = Antioxidant activity in Sprague-Dawley rat erythrocytes assessed as peroxyl radical-induced hemolysis after 1 hr; type: functional, Erythrocyte
[2] = tested on: Kidney; experiment: Antioxidant activity in Sprague-Dawley rat kidney assessed as inhibition of lipid peroxidation; type: functional, tissue-based
[3] = Antioxidant activity assessed as ABTS radical scavenging activity at 2 mM; type: functional
Procedure, shortened: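 ABTS radical scavenging, read as the fall in colour absorbance after MeOH/phosphate buffer (1:1) is added. % inhibition = (A_control − A_test)/A_control × 100. The negative control uses MeOH/phosphate buffer (1:1) in place of compound, the blank omits ABTS, and ascorbic acid is the positive control.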

[4] = Protection against bleomycin-induced damage in calf thymus type 1 DNA assessed as absorbance at 532 nm after 1 hr; set-up: concentration or dose not given beside the values
Procedure, shortened: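 Reaction mixture: calf thymus DNA 0.5 mg/mL, bleomycin sulfate 0.05 mg/mL, MgCl2 5 mM, […], sample at various concentrations; 37 °C for 1 h. Stopped with EDTA (0.1 M), then TBA (1% w/v) plus HCl (25% v/v), heated 80 °C 10 min. After centrifugation, DNA damage read as absorbance increase at 532 nm. L-ascorbic acid as positive control.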

[5] = tested on: Brain; experiment: Antioxidant activity in Sprague-Dawley rat brain assessed as inhibition of lipid peroxidation; type: functional, tissue-based
[6] = tested on: Mus musculus; experiment: Central analgesic activity in Swiss albino mouse assessed as thermal stimuli reaction time at 20 mg/kg, po after 90 mins by hot plate method; type: functional
Procedure, shortened: (§1)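 Swiss mice of both sexes (25–30 g), six per group, on a hot plate held at 53 ± 0.5 °C. Latency was timed to hind-paw licking or jumping, with a 60 s cut-off. It was measured before dosing, then at 15, 30, 60 and 90 min after an oral aqueous suspension at 20 mg/kg. Controls were untreated; oral diclofenac sodium 20 mg/kg was the reference.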

[7] = tested on: Rattus norvegicus; experiment: Antiinflammatory activity in Sprague-Dawley rat assessed as protection against carrageenan-induced hind paw edema at 20 mg/kg, po administered 1 hr before carrageenan challenge measured after 2 hrs; type: functional
Procedure, shortened: (§2)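 Adult female albino rats (150–180 g), fasted 18 h, six per group. Aqueous suspension in distilled water given orally at 20 mg/kg 1 h before subplantar injection of 0.1 mL 1% w/v carrageenan into the left hind paw. Vehicle controls got 0.5 mL water; diclofenac sodium 20 mg/kg po was the reference. Paw volume was measured by mercury plethysmometer before injection and hourly for 4 h. Inhibition = (Ec−Et)/Ec, with edema = (Vt−V0)/V0.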

[8] = tested on: Mus musculus; experiment: Peripheral analgesic activity in Swiss albino mouse assessed as protection against acetic acid-induced writhing response at 20 mg/kg, po administered 30 mins before acetic acid challenge measured after 3 hrs relative to control; type: functional
[9] = tested on: Mus musculus; experiment: Peripheral analgesic activity in Swiss albino mouse assessed as protection against acetic acid-induced writhing response at 20 mg/kg, po administered 30 mins before acetic acid challenge measured after 1 hr relative to control; type: functional
[10] = tested on: Mus musculus; experiment: Peripheral analgesic activity in Swiss albino mouse assessed as protection against acetic acid-induced writhing response at 20 mg/kg, po administered 30 mins before acetic acid challenge measured after 30 mins relative to control; type: functional
[11] = tested on: Rattus norvegicus; experiment: Antiinflammatory activity in Sprague-Dawley rat assessed as protection against carrageenan-induced hind paw edema at 20 mg/kg, po administered 1 hr before carrageenan challenge measured after 3 hrs; type: functional; procedure, shortened: as §2
[12] = tested on: Rattus norvegicus; experiment: Antiinflammatory activity in Sprague-Dawley rat assessed as protection against carrageenan-induced hind paw edema at 20 mg/kg, po administered 1 hr before carrageenan challenge measured after 1 hr; type: functional; procedure, shortened: as §2
[13] = tested on: Mus musculus; experiment: Central analgesic activity in Swiss albino mouse assessed as thermal stimuli reaction time at 20 mg/kg, po after 30 mins by hot plate method; type: functional; procedure, shortened: as §1
[14] = tested on: Mus musculus; experiment: Central analgesic activity in Swiss albino mouse assessed as thermal stimuli reaction time at 20 mg/kg, po after 60 mins by hot plate method; type: functional; procedure, shortened: as §1
[15] = tested on: Mus musculus; experiment: Peripheral analgesic activity in Swiss albino mouse assessed as protection against acetic acid-induced writhing response at 20 mg/kg, po administered 30 mins before acetic acid challenge measured after 2 hrs relative to control; type: functional

SMILES | Activity [1] [%] | Activity [2] | inhibition [3] [%] | Activity [4] | Activity [5] | Activity [6] [min] | Activity [7] [%] | Activity [8] [%] | Activity [9] [%] | Activity [10] [%] | Activity [11] [%] | Activity [12] [%] | Activity [13] [min] | Activity [14] [min] | Activity [15] [%]
Cc1c(C(=O)/C=C/c2ccccc2)sc2nc3nc4c(c(-c5ccc(Cl)cc5)c3c(=O)n12)CCC/C4=C/c1ccc(Cl)cc1 | 4.54 | Active | 38.9 | 0.035 | Active |  |  |  |  |  |  |  |  |  | 
C/C(=N/NC(N)=S)c1sc2nc3nc4c(c(-c5ccc(Cl)cc5)c3c(=O)n2c1C)CCC/C4=C/c1ccc(Cl)cc1 | 6.21 | Active | 63 | 0.065 | Active |  |  |  |  |  |  |  |  |  | 
O=c1[nH]c(=S)[nH]c2c1C(c1ccccc1)C1=C(N2)/C(=C/c2ccccc2)CCC1 (stereo not given) | 35.75 | Active | 81.5 | 0.025 | Active | 11.67 | 53.2 | 50.1 | 65.1 | 61.2 | 41 | 49 | 9.42 | 10.41 | 69.2
CCn1c(SC)nc2nc3c(c(-c4ccc(Cl)cc4)c2c1=O)CCC/C3=C/c1ccc(Cl)cc1 | 3.93 | Active | 37 | 0.021 | Active |  |  |  |  |  |  |  |  |  | 
O=C1O[C@H]([C@@H](O)CO)C(O)=C1O |  |  |  | 0.02 |  |  |  |  |  |  |  |  |  |  | 
CC(=O)C(Sc1nc2nc3c(c(-c4ccc(Cl)cc4)c2c(=O)[nH]1)CCC/C3=C/c1ccc(Cl)cc1)C(C)=O | 7.87 | Active | 42.6 |  | Active | 10.4 | 48.6 | 37.3 | 54 | 46 | 38.6 | 46.3 | 8.68 | 9.8 | 56.6
